Laboratory results published in ChEMBL document CHEMBL1121464, “14-(Arylhydroxyamino)codeinones and derivatives as analgetics and antagonists” (1980).
“And” between values parts separate entries of the source, which are not always exact repeats. Equal entries are not always repeated. The source made the active and inactive calls.

Legend:
Mus musculus [1] = species: Mus musculus; test: Maximum percent analgesia using tail flick test in mice; format: functional
Summary of the method: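 Young male Swiss mice (ca. 35 g) restrained in cylinders, with the tail exposed to 54 °C water. Reaction time (shorter of a pair) taken pre-dose and every 15 min to 2 h. Naive non-responders under 2.2 s excluded; 5 s cutoff. Dosed ip at 20 mg/kg in propylene glycol or water, 9–11 mice per group. […] Analgesia defined as PRT >2.6 s; the value is the peak percentage of analgesic mice at any time point.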

Mus musculus [2] = test: Tested for analgesic activity using writhing test in mice at 20 mg/kg upon subcutaneous administration; Inactive; format: functional, organism-based; design: dose 20 mg/kg
Mus musculus [3] = test: Tested for analgesic activity using writhing test in mice at 20 mg/kg upon subcutaneous administration; format: functional; conditions: sc
Mus musculus [4] = test: Tested for antagonistic activity using Straub tail test in mice at 20 mg/kg upon subcutaneous administration; format: functional; conditions: sc
Mus musculus [5] = test: Tested for antagonistic activity using Straub tail test in mice at 20 mg/kg upon subcutaneous administration; Inactive; format: functional, organism-based; design: dose 20 mg/kg

C=CCN1CC[C@]23c4c5ccc(O)c4O[C@H]2C(=O)CC[C@@]3(O)[C@H]1C5 [NALOXONE]
Analgesia (Mus musculus [1]): 32% | ED50 (Mus musculus [2]): inactive

COc1ccc2c3c1OC1C(=O)CCC4(Nc5ccccc5)C(C2)N(C)CCC314 (centres undefined)
Analgesia (Mus musculus [1]): 10% | ED50 (Mus musculus [3]): 1.04 mg/kg | ED50 (Mus musculus [4]): > 40 mg/kg

COc1ccc2c3c1OC1C(=O)CCC4(Nc5ccc(F)cc5)C(C2)N(CC2CC2)CCC314 (centres undefined)
Analgesia (Mus musculus [1]): 32% | ED50 (Mus musculus [3]): ~25 mg/kg | ED50 (Mus musculus [4]): ~5 mg/kg

COc1ccc2c3c1OC1C(=O)CCC4(Nc5ccccc5)C(C2)N(CC2CC2)CCC314 (centres undefined)
Analgesia (Mus musculus [1]): 10% | ED50 (Mus musculus [3]): ~40 mg/kg | ED50 (Mus musculus [4]): ~10.5 mg/kg

CN1CC[C@]23c4c5ccc(O)c4O[C@H]2[C@@H](O)C=C[C@H]3[C@H]1C5 [MORPHINE]
Analgesia (Mus musculus [1]): 80% | ED50 (Mus musculus [5]): inactive | ED50 (Mus musculus [3]): 0.26 mg/kg

COc1ccc2c3c1OC1C(=O)CCC4(Nc5ccc(F)cc5)C(C2)N(C)CCC314 (centres undefined)
Analgesia (Mus musculus [1]): 10% | ED50 (Mus musculus [3]): 0.76 mg/kg | ED50 (Mus musculus [4]): > 40 mg/kg

COc1ccc2c(c1O)C13CCN(CC4CC4)C(C2)C12C=CC(=O)C3ON2c1ccccc1 (centres undefined)
Analgesia (Mus musculus [1]): 20% | ED50 (Mus musculus [3]): > 40 mg/kg | ED50 (Mus musculus [4]): > 40 mg/kg

COc1ccc2c3c1OC1C(=O)C=CC4(N(O)c5ccc(F)cc5)C(C2)N(C)CCC314 (centres undefined)
Analgesia (Mus musculus [1]): 30% | ED50 (Mus musculus [3]): 0.71 mg/kg | ED50 (Mus musculus [4]): > 40 mg/kg

COc1ccc2c(c1O)C13CCN(CC4CC4)C(C2)C12C=CC(=O)C3ON2c1ccc(F)cc1 (centres undefined)
Analgesia (Mus musculus [1]): 20% | ED50 (Mus musculus [3]): ~31 mg/kg | ED50 (Mus musculus [4]): > 40 mg/kg

COc1ccc2c(c1O)C13CCN(C)C(C2)C12C=CC(=O)C3ON2c1ccc(F)cc1 (centres undefined)
Analgesia (Mus musculus [1]): 90% | ED50 (Mus musculus [3]): 2.53 mg/kg | ED50 (Mus musculus [4]): > 40 mg/kg

COc1ccc2c3c1OC1C(=O)C=CC4(N(O)c5ccccc5)C(C2)N(CC2CC2)CCC314 (centres undefined)
Analgesia (Mus musculus [1]): 32% | ED50 (Mus musculus [3]): > 40 mg/kg | ED50 (Mus musculus [4]): ~7 mg/kg

COc1ccc2c3c1OC1C(=O)C=CC4(N(O)c5ccccc5)C(C2)N(C)CCC314 (centres undefined)
Analgesia (Mus musculus [1]): 20% | ED50 (Mus musculus [3]): 1.45 mg/kg | ED50 (Mus musculus [4]): > 20 mg/kg

COc1ccc2c3c1OC1C(=O)C=CC4(N(O)c5ccc(F)cc5)C(C2)N(CC2CC2)CCC314 (centres undefined)
Analgesia (Mus musculus [1]): 32% | ED50 (Mus musculus [3]): ~40 mg/kg | ED50 (Mus musculus [4]): 12 mg/kg

COc1ccc2c3c1OC1C(=O)C=CC4(NO)C(C2)N(C)CCC314 (centres undefined)
Analgesia (Mus musculus [1]): 10% and 20% | ED50 (Mus musculus [3]): 5 mg/kg | ED50 (Mus musculus [4]): > 20 mg/kg

COc1ccc2c(c1O)C13CCN(C)C(C2)C12C=CC(=O)C3ON2c1ccccc1 (centres undefined)
Analgesia (Mus musculus [1]): 50% | ED50 (Mus musculus [3]): 1.87 mg/kg | ED50 (Mus musculus [4]): > 40 mg/kg
